Experiments:
[1] = Oral bioavailability and pharmacokinetics in Slc3a1-knockout mice; assay type: in vivo; settings: male, mouse, plasma, 150 umol/kg
Summary of the method: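 Male Slc3a1-knockout mice (4 per route) received a single oral gavage of 150 μmol/kg in normal saline (100 μL) or a tail-vein iv dose of 30 μmol/kg. About 60 μL saphenous blood was drawn pre-dose and at 5, 15, 30 min and 1, 4, 8, 24 h. Plasma was stored at −80 °C. Parent and mixed-disulfide metabolite were quantified by LC-MS/MS against synthetic metabolite standard. F was derived from oral versus iv exposure.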

[2] = system: L-cystine stone formation in Slc3a1-knockout mouse model of cystinuria; assay: In vivo efficacy in Slc3a1-knockout mouse model of cystinuria; set-up: species or system Slc3a1-knockout male mice; settings: 150 μmol/kg by gavage daily for 8 weeks
[3] = L-cystine crystallization inhibition assay; settings: from EC50 values
Summary of the method: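 Supersaturated L-cystine (2.9 mM in Millipore water) was incubated with varying test compound concentrations for 72 h at room temperature, then centrifuged. L-cystine remaining in the supernatant was measured. EC50 came from dose–response curves, and relative potency was expressed as a ratio of EC50 values against reference inhibitors.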

CL/F [1]: 133 mL/min/kg | Vd/F [1]: 7 L/kg
SMILES: N[C@@H](CSSC[C@H](N)C(=O)N1CCC2(CCCN2)CC1)C(=O)N1CCC2(CCCN2)CC1 [compound 3, 8-L-cystinyl bis(1,8-diazaspiro[4.5]decane)]
Effect on growth [2]: no adverse effect on growth | Mice with stones in treated group ([2]; water group 28 of 51): 1 out of 25 | Fold more potent than CDME in inhibiting L-cystine crystallization [3]: about 120 × | Fold more potent than LH708 in inhibiting L-cystine crystallization [3]: about 2 × | Fold more potent than CDME in inhibiting L-cystine crystallization ([3]; listed as LH1753): 120 × | Fold more potent than LH708 in inhibiting L-cystine crystallization ([3]; listed as LH1753): 2 ×

— PMC11247636 (ACS Medicinal Chemistry Letters, 2024)
